FLuc inh counter: counter-screen for luciferase assay inhibitors: firefly luciferase inhibition; ATPLite firefly luciferase biochemical luminescence, 10 min; inhibition, % at 10 µM; 1.5% of 200,000 active; AID 1006;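 active = inhibition above about 50% when tested at 10 µM, limit read from the data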
Target sequence (P08659 whole entry, looked up): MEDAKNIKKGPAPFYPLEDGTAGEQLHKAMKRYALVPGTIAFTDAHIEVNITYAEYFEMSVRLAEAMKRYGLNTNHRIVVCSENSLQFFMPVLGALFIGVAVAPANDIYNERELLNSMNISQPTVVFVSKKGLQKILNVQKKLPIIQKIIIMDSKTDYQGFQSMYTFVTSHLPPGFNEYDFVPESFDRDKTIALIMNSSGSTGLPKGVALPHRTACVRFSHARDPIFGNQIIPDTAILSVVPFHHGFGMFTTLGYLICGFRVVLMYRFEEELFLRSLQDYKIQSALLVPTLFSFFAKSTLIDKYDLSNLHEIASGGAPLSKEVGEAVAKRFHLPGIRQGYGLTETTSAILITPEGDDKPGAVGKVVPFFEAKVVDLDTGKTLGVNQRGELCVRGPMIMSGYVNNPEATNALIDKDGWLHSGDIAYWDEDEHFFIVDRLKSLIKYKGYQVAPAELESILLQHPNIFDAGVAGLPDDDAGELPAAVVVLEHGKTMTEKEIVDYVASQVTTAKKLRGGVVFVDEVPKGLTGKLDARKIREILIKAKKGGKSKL
FLuc act counter: affects firefly luciferase, flagging false hits in luciferase stimulation screens | ATPlite luciferase biochemical, luminescence, 10 min; 0 = ATP-free wells, 1 = DMSO control | activation factor at 10 µM | 200,000 tested, under 10 active | AID 1027;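 active = luciferase activation factor, scaled between plate controls, of at least 2 with compound at 10 µM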
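assay system = Luciferase/luciferin detection reagent, cell-free biochemical luciferase assay | also added = ATP substrate | times = 10 min post-reagent at room temperature | measured by = luminescence from luciferase reaction | measure = luciferase activation, seen as luminescence increase over controls | benchmarks = low control with PBS replacing ATP, high control enzyme plus ATP without compound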
C8 TRAIL sens: caspase-8 TRAIL sensitization. NB7+C8 cells + TRAIL, ATPlite viability luminescence. AID 624354. inhibition (viability loss, TRAIL sensitization), % at 10 µM. 1% of 360,000 active;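 active = compounds causing at least 50% loss of cell viability in the single-dose screen, relative to plate controls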
PPC-1+TRAIL kill: PPC-1 cancer cell killing with TRAIL present; PPC-1 cells + TRAIL, ATPLite viability luminescence; cell killing (% activity), % at 4 µM or 5 µM; AID 1443; 0.41% of 220,000 active;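 active = cell killing above 50% in the first pass at 4 µM, then a duplicate retest at 5 µM averaging 50% or more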;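 also: plate controls were cells with TRAIL plus DMSO for no effect and medium-only wells lacking cells for full effect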
An asterisk follows results filed as active; nt = not tested or not shown. Sampled rows, rich in hits. Any-hit rate of the full collection: about 1.5%.

SMILES	FLuc inh counter	FLuc act counter	C8 TRAIL sens	PPC-1+TRAIL kill
OC(Cc1ccccc1)c1ncc(-c2ccc3ccccc3c2)[nH]1 (configuration not stated)	nt	nt	18	nt
N/C(=N\OC(=O)c1cccc(Br)c1)c1ccccc1	90*	0.1	89*	7
COc1ncnc2c1ncn2CCCNCC(c1ccccc1)c1ccccc1	nt	nt	2	nt
c1ccc2c(c1)CCN(C1=Nc3cccc4cccc1c34)C2	52*	0.5	37	10
COc1ccc(CCCC(=O)N/N=C/c2cccc(OC)c2O)cc1C	4	1	52*	20
Cc1c(NC(=O)c2ccc(NS(=O)(=O)c3ccccc3)cc2)c(=O)n(-c2ccccc2)n1C	nt	nt	-10	nt
COc1ccc(-c2nc3ccccc3c(=O)[nH]2)cc1	nt	nt	66*	nt
C/C=C/C=C\C(=O)Nc1cccc(C2=NOC3(C2)C[C@@H](C(N)=O)N(C(=O)c2cc([N+](=O)[O-])cc([N+](=O)[O-])c2C)C3)c1 (some centres not stated)	nt	nt	-3	-3
O=C1C(=Cc2ccccc2Cl)CCc2ccccc21	nt	nt	53*	nt
N/C(=N\OC(=O)c1ccco1)c1cccc(Br)c1	56*	0.4	0	-3
CC1C(=O)CC2C3(C)CCC2(C(C)C(=O)O)C(=O)C13 (configuration not stated)	nt	nt	-10	nt
COc1cc(SC)ccc1C(=O)N(Cc1ccccc1)c1ccccn1	nt	nt	-11	7
Cc1ccc(C(=O)Nc2ccc3c(c2)OCCO3)c(Cl)c1	nt	nt	83*	nt
Cc1ccc(-n2c(C)csc2=N)cc1	59*	0.4	11	30
Cn1cccc1C(=O)OCc1csc(-c2ccccc2)n1	61*	0.4	13	17
Cc1ccc(C(=O)/C=C/c2cn(CN3CCN(C)CC3)c3ccccc23)cc1	20	0.8	5	13
COc1ccc(/C=C2\OC(=O)c3c(OC)cccc32)cc1OC	50*	0.5	13	-4
N#C/C(=C(/O)c1ccc(Br)s1)c1nc2ccccc2[nH]1	nt	nt	24	nt
CCc1ccc2nc(N(CCCN(C)C)C(=O)c3ccc(S(=O)(=O)N4CCCc5ccccc54)cc3)sc2c1	nt	nt	68*	nt
CN(Cc1nc(Cc2cccc(C(F)(F)F)c2)no1)C1CC(C)(C)NC(C)(C)C1	-6	1.1	-2	-1
O=C(O)c1cccc(COc2ccc(CO)cc2Cl)c1	85*	0.2	67*	32
COc1cc(/C=C/c2nc3ccccc3s2)cc(OC)c1O	9	0.9	-8	12
Cn1c(=O)c(C(=O)Nc2ccccn2)c(O)c2ccccc21	67*	0.3	62*	36
O=C1N(c2ccccc2)CCN1c1ccccc1	nt	nt	64*	nt
O=C(COc1ccccc1)Nc1cc(Cl)ccc1Cl	nt	nt	9	nt
SMILES	FLuc inh counter	FLuc act counter	C8 TRAIL sens	PPC-1+TRAIL kill
O=[N+]([O-])c1ccc(N2CCN(Cc3ccccc3)CC2)s1	nt	nt	-2	nt
CCOCc1nc(N)nc(N)c1-c1cccc(Cl)c1	nt	nt	56*	nt
Fc1ccc(-c2nc(-c3cccs3)no2)cc1	nt	nt	1	-3
COc1cccc(NC(=O)c2cnsn2)c1	0	1	-15	-7
COc1ccc(Cl)cc1NC(=O)CN(C)C1CCCCC1	-2	1	6	-14
Cn1nnnc1SCC(=O)N1CCN(S(=O)(=O)c2ccc(Cl)cc2)CC1	-3	1	1	12
C[C@@H]1COC(=O)[C@H](Cc2ccc(F)cc2)CC/C=C/C[C@@H](CC(=O)N[C@@H](CO)Cc2ccccc2)C(=O)N1	nt	nt	7	nt
Cc1ccc(-c2nc3ccccc3[nH]2)cn1	nt	nt	12	nt
CC(=O)N(C)c1ccc(N=Cc2cc3c(cc2[N+](=O)[O-])OCO3)cc1	nt	nt	3	nt
CCOc1ccc(C(=O)O/N=C(\N)c2ccccn2)cc1OCC	nt	nt	79*	nt
CCOC(=O)C1CN(C(=O)OCC)CC1=NNC(N)=O (configuration not stated)	nt	nt	-7	nt
CCOC(=O)c1c2ccccc2[n+]([O-])n1[C@@H](C)C(N)=O	nt	nt	-3	nt
C/C(=N\Nc1nc2ccccc2s1)c1cccs1	61*	0.4	67*	43
S=C(Nc1ccc(Cl)cc1)c1nc2ccccc2[nH]1	66*	0.3	69*	26
CCOc1cccc2sc(N(CCCN(C)C)C(=O)c3ccc(S(=O)(=O)N(C)Cc4ccccc4)cc3)nc12	nt	nt	51*	nt
CN(C(=O)c1ccccc1-c1ncc[nH]1)C1CCCN(Cc2ccccc2F)C1 (configuration not stated)	nt	nt	8	nt
CN(C)S(=O)(=O)c1cccc(NC(=O)CCc2c[nH]c3ccccc23)c1	-1	1	-18	18
CC(/C=N/NC(=O)c1ccncc1)=C\c1ccccc1	61*	0.4	26	5
COc1ccc(OCc2cccc(C(=O)O)c2)cc1	83*	0.2	62*	34
Cc1ccc(C(=O)COC(=O)c2cccc([N+](=O)[O-])c2)s1	nt	nt	8	nt
CC1(C(=O)NS(=O)(=O)c2ccccc2Cl)CCN1C(=O)C1CCCCC1 (configuration not stated)	nt	nt	-9	nt
O=C(CCl)N1c2ccccc2CCc2ccccc21	nt	nt	95*	nt
COc1ccc(-c2cc3ccccc3cn2)cc1	nt	nt	55*	nt
O=c1[nH][nH]c2ccccc2c1=O	nt	nt	2	19
Cc1cc(C(=O)Cn2nnc3ccccc3c2=O)c(C)n1Cc1cccs1	80*	0.2	58*	44
SMILES	FLuc inh counter	FLuc act counter	C8 TRAIL sens	PPC-1+TRAIL kill
O=C(NCCCc1ccncc1)C1CCC(=O)N(CCc2cccc(F)c2)C1 (configuration not stated)	nt	nt	5	nt
COc1ccc(NC(=O)CSc2nc(C)c3c(c2C#N)CCCC3)cc1	-7	1.1	-16	0
Cc1cccc(C2c3[nH]c4ccccc4c3CCN2C(=O)c2cc(CC(C)C)[nH]c(=O)n2)n1 (configuration not stated)	-2	1	-8	5
O=C(COC(=O)c1ccccn1)c1ccc(Br)cc1	63*	0.4	-8	-4
CN(CC(=O)N/N=C/c1ccc(F)cc1)S(=O)(=O)c1ccccc1	nt	nt	-6	nt
CCSc1nnc(NC(=O)[C@@H](NC(=O)c2ccc(C(C)(C)C)cc2)C(C)C)s1	4	1	27	13
CCC(C)(C)C1CCc2c(sc(NC(=O)c3cccs3)c2C(N)=O)C1 (configuration not stated)	10	0.9	11	30
O=C(NCCCN1CCOCC1)c1ccccc1N1C(=O)[C@@H]2Cc3c([nH]c4ccccc34)C(c3cccc(Cl)c3)N2C1=O (some centres not stated)	nt	nt	18	nt
O=c1[nH]c2ccccc2c2nc3ccccn3c12	54*	0.5	28	7
Cc1ccc(CSc2nnc(SCC(=O)N/N=C/C=C/c3ccccc3[N+](=O)[O-])s2)cc1	59*	0.4	10	2
O=C(NC1=NCCS1)c1ccccc1	nt	nt	25	nt
O=C1C(=Cc2ccco2)C(=O)c2ccccc21	16	0.8	-8	-8
COc1ccc(/C=C/C(=O)c2ccccn2)cc1	96*	0	-1	6
COc1cc(C=O)ccc1OCc1ccc(Cl)nc1	59*	0.4	5	1
CN1CCN(CC(=O)Nc2cc(N(C)C)nc3ccccc23)CC1	0	1	0	15
